These results are taken from PubChem BioAssay.

The source made the active and inactive calls.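 The calls were made as follows, unless noted: active = NADPH fluorescence slope more negative than the mean of all samples by about 3 SD, 99.7% confidence; inactive = the rest.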

Assay [1] in a line: inhibitors of TNFa-induced NFkB p65 translocation, primary screen, imaging, HUVEC, MLSMR starter and 10KST1 sets (AID 438;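 active = inhibition above 20% together with a positive visual image hit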;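 also: compound added about 3h40 before a 20 min TNFalpha stimulation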;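 as to inhibition: signal is the nuclear over cytoplasmic p65 intensity ratio per well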). The settings on record: HUVEC TNFa-induced p65 nuclear translocation; cell count: measured here: nuclei count (cytotoxicity indicator), at 2.08 µM; inhibition: at 2 µM, stronger effect = higher value, 0% TNFa-plus-vehicle, 100% no-TNFa wells.
The nature of assay [2]: inhibitors of E-selectin induction by TNFa, primary screen, imaging, HUVEC, immunofluorescence, MLSMR starter and 10KST1 sets (AID 487;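 active = visually confirmed hit in the image check and inhibition above 20%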;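 as to inhibition: signal is fraction of cell area covered by stained E-selectin grains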;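 as to nuclei count: 100% = median nuclei count of all wells on the same plate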). As to conditions: HUVEC TNFalpha-induced E-selectin immunofluorescence imaging, at 2 µM; inhibition: stronger effect = higher value; nuclei count: measured here: cell number, toxicity.
Assay [3] in a line: DUSP6 inhibitors restoring Erk phosphorylation by chemical complementation, primary imaging in DUSP6-transfected HeLa (AID 609;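 active = compounds giving at least 50% inhibition in the cell-based MKP-3 phosphatase rescue imaging test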;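 as to inhibition: phospho-Erk level distribution per well compared with pooled transfected vehicle control wells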). As to conditions: HeLa MKP-3 transfected, phospho-Erk imaging KS statistic, at 10 µM, cells stimulated with TPA for 15 min.
In assay [4] the target is Dual specificity protein phosphatase 6 (Homo sapiens) (UniProt Q16828). Described as above. As to conditions: HeLa MKP-3 transfected, phospho-Erk imaging KS statistic; at 10 µM; stronger effect = higher value; cells stimulated with TPA for 15 min.
The target of assay [5] is Voltage-gated potassium channel subunit beta-2 (Rattus norvegicus) (UniProt P62483). The experiment in a line: KvBeta enzyme negative modulators, primary screen, biochemical, NADPH fluorescence (AID 622;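 active = fluorescence slope higher than the sample average by over 3 SD, cut at about -0.22 in these data, passing the limit was not always enough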;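 also: slope of raw intensity against log time taken from 70 to 1610 s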). As to conditions: recombinant KvBeta, 4-cyanobenzaldehyde reduction, at 10 µM, stronger effect = higher value.
Assay [6] shares this target. The experiment in a line: KvBeta positive modulators, primary screen, biochemical, NADPH fluorescence (AID 623).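 Also: fluorescence intensity change per second fitted from 20 to 320 s.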 The settings on record: Recombinant KvBeta, NADPH fluorescence decrease slope, 10 min; at 10 µM; stronger effect = lower value.
Assay [7] deals with Muscarinic acetylcholine receptor M4 (Homo sapiens) (UniProt P08173). Description: compounds altering M4/GIRK thallium flux, either direction, primary screen, M4 allosteric agonist project, cell-based, HEK293 M4/GIRK, BTC-AM (AID 625;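 active = fluorescence slope after compound addition differing from the mean of all tested samples at 99.7% confidence, mostly higher but some lower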;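 also: thallium influx through GIRK channels coupled to M4 in HEK293 cells with BTC-AM dye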). The settings on record: at 10 µM, actives lie on both sides. In outline: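 Material – HEK293 cells with M4 receptor and GIRK channels · Buffer or medium – pH 7.3 thallium assay buffer · Doses – one dose, 10 µM final · Timing – cells overnight at 37 °C, BTC-AM loading 1 h, reads 2 min total · Measured by – kinetic fluorescence with BTC-AM dye · Controls – carbachol and DMSO controls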

A short description of assay [8]: inhibitors of larval lipid processing in zebrafish, primary screen, whole organism, PED6 fluorescence, gall bladder and intestine (AID 686;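 active = a full or partial loss of lipid-probe fluorescence in the fish gall bladder, intestine or both, judged by eye; inactive = no fluorescence loss, or compound toxic to the fish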;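 also: larvae 5 to 7 days old with five fish per well; signal comes from phospholipase A2 cleavage of quenched PED6 carried via bile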). The settings on record: Zebrafish larvae PED6 lipid processing, fluorescence scoring; screened at 20 µM (by protocol). The essentials: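 system = live zebrafish larvae aged 5-7 days, whole organism | probe or stimulus = ingested quenched lipid PED6 at 100 nM | doses = 20 µM single dose | timing = overnight exposure | detection = fluorescence microscopy with visual scoring of gall bladder and intestine | read-out = visual per-well fluorescence inhibition score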

The nature of assay [9]: inhibitors of Chlamydomonas gravitaxis, primary screen, whole organism, Chlamydomonas reinhardtii, WT vs cilia-less mutant, absorbance, 96-well (AID 463189;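 active = inhibition at or above 50% relative to wild type and mutant plate controls; inactive = inhibition below 50%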;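 also: 0% = wild type cc124 cells in DMSO and 100% = ciliumless bld1 mutant cells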). As to conditions: OD600 absorbance, 2 days, at 10 µM, stronger effect = higher value.
Where [10] appears, read: measured here: cell density z-score.
Where [11] appears, read: measured here: nuclear c-Myc green intensity z-score.
Where [12] appears, read: measured here: nuclear pErk red intensity z-score, stronger effect = higher value.

Sequence of Muscarinic acetylcholine receptor M4 (Homo sapiens) (P08173 whole entry, looked up): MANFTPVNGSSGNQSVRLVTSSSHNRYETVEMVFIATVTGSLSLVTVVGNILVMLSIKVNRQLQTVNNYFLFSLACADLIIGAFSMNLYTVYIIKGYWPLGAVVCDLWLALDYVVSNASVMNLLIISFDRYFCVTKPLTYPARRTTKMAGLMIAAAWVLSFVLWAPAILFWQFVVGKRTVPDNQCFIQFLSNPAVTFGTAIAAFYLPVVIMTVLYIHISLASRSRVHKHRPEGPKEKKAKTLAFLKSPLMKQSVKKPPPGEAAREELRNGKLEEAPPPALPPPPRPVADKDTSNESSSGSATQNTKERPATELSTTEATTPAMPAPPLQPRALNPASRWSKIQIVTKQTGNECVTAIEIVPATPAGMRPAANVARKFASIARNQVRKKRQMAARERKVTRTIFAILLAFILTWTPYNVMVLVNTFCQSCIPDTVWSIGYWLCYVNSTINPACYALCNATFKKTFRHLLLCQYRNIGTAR
Sequence of Voltage-gated potassium channel subunit beta-2 (Rattus norvegicus) (P62483 whole entry, looked up): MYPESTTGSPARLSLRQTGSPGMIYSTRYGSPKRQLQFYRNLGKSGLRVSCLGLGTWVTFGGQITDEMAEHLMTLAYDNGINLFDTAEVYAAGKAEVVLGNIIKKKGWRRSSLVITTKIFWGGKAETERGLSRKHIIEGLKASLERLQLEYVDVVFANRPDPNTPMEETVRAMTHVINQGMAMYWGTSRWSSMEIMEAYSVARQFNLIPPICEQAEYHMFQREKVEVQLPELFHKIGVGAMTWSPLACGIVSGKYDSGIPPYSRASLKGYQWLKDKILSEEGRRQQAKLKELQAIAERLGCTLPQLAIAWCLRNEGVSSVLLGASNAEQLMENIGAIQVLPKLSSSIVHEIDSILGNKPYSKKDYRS
Sequence of Dual specificity protein phosphatase 6 (Homo sapiens) (Q16828 whole entry, looked up): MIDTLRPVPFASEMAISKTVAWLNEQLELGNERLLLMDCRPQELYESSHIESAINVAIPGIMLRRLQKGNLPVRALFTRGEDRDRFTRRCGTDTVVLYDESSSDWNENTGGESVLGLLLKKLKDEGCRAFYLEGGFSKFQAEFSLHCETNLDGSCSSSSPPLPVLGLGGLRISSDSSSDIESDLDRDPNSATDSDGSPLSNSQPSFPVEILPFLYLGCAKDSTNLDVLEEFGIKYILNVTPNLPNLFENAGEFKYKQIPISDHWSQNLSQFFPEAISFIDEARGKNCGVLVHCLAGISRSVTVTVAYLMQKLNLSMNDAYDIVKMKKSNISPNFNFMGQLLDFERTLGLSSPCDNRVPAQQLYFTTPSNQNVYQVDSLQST

As usually defined, the inhibition is the relative decrease from the control value, in per cent. With `COc1ccc2nc(SCC(=O)O)nc(C)c2c1`, in assay [1], the cell count came to 472. Moreover, the inhibition was -2.5% (inactive) in assay [1], -119% (inactive) in [2], -2.29% (inactive) in assay [4] and 25.2% (inactive) in assay [9]. Also, the nuclei count in assay [2] worked out at 167%. The z-score in assay [3] (setting [10]) is -1.34; in assay [3] (setting [11]), -1.35; in assay [3] (setting [12]), 0.21. For the same compound, the results for the fluorescence slope in assay [5] and in assay [7] were -0.447 (inactive) and 0.00491 (inactive), respectively. In assay [6], the NADPH fluorescence slope is -4.9e-05 (inactive). Also, in assay [8], the result was inactive.

On to `Cc1ccc(NC(=O)CSc2nnc(-c3ccco3)c(-c3ccco3)n2)cc1`, for which, in assay [1], the cell count was 389. For the same compound, the inhibition was -7.7% (inactive) in assay [1], -155% (inactive) in assay [2], -0.608% (inactive) in [4] and 11.9% (inactive) in assay [9]. The nuclei count in assay [2] is 183%. In addition, the z-score in assay [3] (setting [10]) is -0.429; in assay [3] (setting [11]), -0.71; in [3] (setting [12]), 1.45. The fluorescence slope in assay [5] was -0.453 (inactive); in assay [7] it was 0.00329 (inactive). The NADPH fluorescence slope in [6] was -0.000112 (inactive). The compound was classed as inactive in assay [8].

On to `Cc1ccc(N2C(=O)CC3(CC4C=CC3C4)C2=O)cc1` (centres undefined), for which the cell count in assay [1] turned out to be 637. Further, the inhibition in assay [1] is 6.2% (inactive); in assay [2], -47.9% (inactive); in assay [4], -2.09% (inactive); in assay [9], -4.98% (inactive). The compound also came in with a nuclei count in assay [2] of 115%. Also, the z-score in assay [3] (setting [10]) was 1.62; in [3] (setting [11]) it was -0.359; in assay [3] (setting [12]) it was -0.765. The results for the fluorescence slope in assay [5] and in [7] were -0.414 (inactive) and 0.00482 (inactive), respectively. Besides, the NADPH fluorescence slope in assay [6] was -3.6e-05 (inactive). Further, in [8], the outcome was inactive.

For `CCCCc1cc(=O)oc2c(CN3CCCC3)c(O)ccc12`, in [1], the cell count turned out to be 600. The inhibition in assay [1] is -1.9% (inactive); in [2] it was 32.2% (inactive); in assay [4] it was 4.37% (inactive); in assay [9], -2.81% (inactive). This compound displayed a nuclei count in assay [2] of 151%. Moreover, the figures for the z-score in [3] (setting [10]), in assay [3] (setting [11]) and in assay [3] (setting [12]) were 0.99, -0.992 and -0.105, respectively. In addition, the fluorescence slope in [5] was -0.0163 (inactive); in [7], 0.00474 (inactive). Moreover, the NADPH fluorescence slope in [6] is 5.9e-06 (inactive). In addition, the compound was called inactive in assay [8].

With `Nc1ccc2oc(-c3ccccc3Cl)nc2c1`, the cell count in assay [1] came to 644. The inhibition is -0.2% (inactive) in assay [1], 7.8% (inactive) in assay [2], -7.67% (inactive) in assay [4] and 26.6% (inactive) in [9]. The nuclei count in assay [2] was determined as 145%. For the same compound, the z-score in assay [3] (setting [10]) is 0.0664; in assay [3] (setting [11]) it was -0.553; in assay [3] (setting [12]) it was -0.135. Further, the values for the fluorescence slope in [5] and in assay [7] were -0.136 (inactive) and 0.00466 (inactive), respectively. The NADPH fluorescence slope in assay [6] is -5.7e-05 (inactive). In addition, the call in assay [8] was inactive.

As to `CC(C)(C)c1cc(-c2ccco2)c(C#N)c(SCC#N)n1`, in [1], the cell count came to 685. The inhibition was 6.9% (inactive) in assay [1], -48.1% (inactive) in assay [2], -9.53% (inactive) in [4] and -12.6% (inactive) in assay [9]. Moreover, in assay [2], the nuclei count was determined as 116%. The z-score in [3] (setting [10]) is 0.036; in assay [3] (setting [11]) it was 0.336; in assay [3] (setting [12]), 0.596. In addition, the fluorescence slope in assay [5] is -0.442 (inactive); in [7], 0.0081 (inactive). For the same compound, the NADPH fluorescence slope in [6] was -7.2e-05 (inactive). The outcome in assay [8] was inactive.

As for `Cn1c(=O)[nH]c(=O)c2c1nc(Br)n2CCSc1ncccn1`, the cell count in assay [1] was 643. In addition, the inhibition was -7.6% (inactive) in [1], -107% (inactive) in [2], -2.59% (inactive) in assay [4] and 13.2% (inactive) in [9]. For the same compound, the nuclei count in assay [2] was 179%. For the same compound, the z-score is 0.65 in assay [3] (setting [10]), -0.91 in [3] (setting [11]) and -0.622 in [3] (setting [12]). The fluorescence slope in [5] was -0.446 (inactive); in assay [7] it was 0.00519 (inactive). Further, the NADPH fluorescence slope in [6] was -4.5e-05 (inactive). In addition, the call in [8] was inactive.

`O=C(O)C1CC(=O)n2c(nc3ccccc32)S1` (centres undefined): the cell count in assay [1] was 608. Also, the inhibition was -4.4% (inactive) in assay [1], -24.7% (inactive) in [2], 3.49% (inactive) in [4] and 8.06% (inactive) in assay [9]. The nuclei count in assay [2] is 119%. For the same compound, the figures for the z-score in assay [3] (setting [10]), in [3] (setting [11]) and in assay [3] (setting [12]) were 0.706, -1.47 and -0.562, respectively. In addition, the fluorescence slope in [5] is -0.47 (inactive); in assay [7] it was 0.00435 (inactive). For the same compound, in assay [6], the NADPH fluorescence slope is -6e-05 (inactive). Moreover, the compound was called inactive in [8].

Consider `CCOc1ccc(S(=O)(=O)N(C)CCO)cc1-c1nc2c(C(C)(C)C)nn(C)c2c(=O)[nH]1`, for which the cell count in assay [1] came out at 637. Besides, the inhibition in [1] was 4.6% (inactive); in assay [2], -94.9% (inactive); in assay [4], 1.12% (inactive); in assay [9] it was 8.59% (inactive). Moreover, the nuclei count in [2] came out at 165%. For the same compound, the z-score was 0.365 in assay [3] (setting [10]), 1.27 in [3] (setting [11]) and -0.248 in assay [3] (setting [12]). Moreover, the fluorescence slope in [5] is -0.484 (inactive); in [7], 0.00687 (inactive). Further, the NADPH fluorescence slope in assay [6] is -3.4e-05 (inactive). Also, the compound was classed as inactive in assay [8].

`CCCC1Cc2c(sc3nc(SC)nc(N)c23)CO1` (centres undefined): the cell count in assay [1] stood at 489. In addition, the inhibition was -14.7% (inactive) in assay [1], 27.8% (inactive) in assay [2], -3.97% (inactive) in [4] and 27.7% (inactive) in assay [9]. This compound also had a nuclei count in assay [2] of 170%. Besides, the z-score in [3] (setting [10]) was -0.331; in assay [3] (setting [11]) it was 0.0787; in assay [3] (setting [12]), 0.594. Also, the fluorescence slope in assay [5] is -0.47 (inactive); in assay [7] it was 0.00573 (inactive). Moreover, the NADPH fluorescence slope in assay [6] is -4.4e-05 (inactive). Also, the compound was called inactive in assay [8].

As to `Cc1ccc(S(=O)(=O)N(CC(O)CN(C)C)c2ccccc2)cc1` (centres undefined), the cell count in assay [1] came to 534. Moreover, the inhibition in assay [1] is -13.1% (inactive); in assay [2], -98.3% (inactive); in assay [4] it was -6.59% (inactive); in assay [9], 2.93% (inactive). The nuclei count in assay [2] was found to be 180%. Moreover, the values for the z-score in assay [3] (setting [10]), in [3] (setting [11]) and in assay [3] (setting [12]) were 0.563, -0.408 and -0.341, respectively. In addition, the fluorescence slope in assay [5] was -0.412 (inactive); in [7], 0.00541 (inactive). Moreover, in assay [6], the NADPH fluorescence slope is -7e-05 (inactive). In assay [8], the result was inactive.

Turning to `Cn1c(=O)c2c(nc(NCc3ccco3)n2Cc2ccc(Cl)cc2Cl)n(C)c1=O`, in assay [1], the cell count was determined as 644. Moreover, the inhibition is 3.3% (inactive) in assay [1], -21.8% (inactive) in [2], 12.8% (inactive) in assay [4] and -11.8% (inactive) in assay [9]. For the same compound, the nuclei count in assay [2] was 104%. For the same compound, the z-score is -0.0402 in [3] (setting [10]), -0.421 in [3] (setting [11]) and 0.466 in assay [3] (setting [12]). The results for the fluorescence slope in [5] and in assay [7] were -0.405 (inactive) and 0.00546 (inactive), respectively. Besides, the NADPH fluorescence slope in assay [6] was -1.9e-05 (inactive). Besides, the outcome in assay [8] was inactive.

In the case of `CCCCCNC(=O)C(C#N)c1nc2ccccc2nc1N1CC(C)OC(C)C1` (centres undefined), the cell count in assay [1] came out at 366. Also, the inhibition was -5.7% (inactive) in assay [1], -192% (inactive) in assay [2], 19.4% (inactive) in assay [4] and -1.81% (inactive) in assay [9]. The same compound came in with a nuclei count in [2] of 130%. Besides, the z-score was 1.56 in assay [3] (setting [10]), -0.566 in [3] (setting [11]) and -0.352 in assay [3] (setting [12]). Further, the figures for the fluorescence slope in assay [5] and in [7] were -0.482 (inactive) and 0.00502 (inactive), respectively. Also, the NADPH fluorescence slope in [6] was -8.1e-05 (inactive). The outcome in [8] was inactive.
